# Experimental data reported in ChEMBL document CHEMBL1124520, “New kelatorphan-related inhibitors of enkephalin metabolism: improved antinociceptive properties” (J Med Chem, 1989).
# Assays:
# [1] = Inhibition of dipeptidyl amino peptidase activity in rat brain with 10 nM [3H]Leu-enkephalin as substrate; format: tissue-based
# Method in brief: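 Membrane-bound dipeptidylaminopeptidase purified from rat brain. Preincubated 15 min at 25 °C in 50 mM Tris-HCl with or without inhibitor. […] IC50 by log-probit over five inhibitor concentrations; mean ± SEM, three independent experiments.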
# Aminopeptidase N = target: T1, Aminopeptidase N (Sus scrofa, UniProt P15145); experiment: Inhibition of Aminopeptidase N activity in pig kidney with 10 nM [3H]Leu-enkephalin as substrate; format: tissue-based
# T1 sequence (P15145 whole entry): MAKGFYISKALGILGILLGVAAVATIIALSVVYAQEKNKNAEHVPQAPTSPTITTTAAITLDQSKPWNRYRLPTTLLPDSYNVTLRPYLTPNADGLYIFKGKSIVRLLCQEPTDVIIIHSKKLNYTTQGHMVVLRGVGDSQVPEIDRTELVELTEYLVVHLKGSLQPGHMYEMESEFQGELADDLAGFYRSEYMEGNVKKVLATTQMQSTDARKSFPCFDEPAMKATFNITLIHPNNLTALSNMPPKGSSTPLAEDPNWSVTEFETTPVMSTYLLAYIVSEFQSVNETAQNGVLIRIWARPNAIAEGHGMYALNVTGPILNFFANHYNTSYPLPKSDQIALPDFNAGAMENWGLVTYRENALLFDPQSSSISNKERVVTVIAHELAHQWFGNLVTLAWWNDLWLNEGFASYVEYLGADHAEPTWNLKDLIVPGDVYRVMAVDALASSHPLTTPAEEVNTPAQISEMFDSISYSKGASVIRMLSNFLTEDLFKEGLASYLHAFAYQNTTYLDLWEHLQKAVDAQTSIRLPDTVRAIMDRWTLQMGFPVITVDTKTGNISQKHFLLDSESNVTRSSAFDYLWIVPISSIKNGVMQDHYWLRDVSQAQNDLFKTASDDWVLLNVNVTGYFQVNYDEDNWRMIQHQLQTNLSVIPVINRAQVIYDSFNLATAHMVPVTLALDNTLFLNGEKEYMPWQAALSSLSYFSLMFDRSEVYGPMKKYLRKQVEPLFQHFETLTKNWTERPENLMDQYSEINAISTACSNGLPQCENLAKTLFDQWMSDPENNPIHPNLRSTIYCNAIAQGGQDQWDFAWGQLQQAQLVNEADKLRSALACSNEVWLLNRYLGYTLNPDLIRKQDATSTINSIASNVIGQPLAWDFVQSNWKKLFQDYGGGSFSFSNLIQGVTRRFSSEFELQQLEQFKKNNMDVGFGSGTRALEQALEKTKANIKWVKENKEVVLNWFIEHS
# Method in brief: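 Commercial aminopeptidase N, used unpurified. Enzyme preincubated 15 min at 25 °C with or without rising inhibitor concentrations in 50 mM Tris-HCl. [3H]Leu-enkephalin (Km 50 μM) added to 10 nM final. Stopped after 30 min with HCl; tritiated metabolites separated on polystyrene beads. IC50 from log-probit of five concentrations, mean ± SEM of three independent experiments.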
# Neprilysin = target: T2, Neprilysin (Oryctolagus cuniculus, UniProt P08049); experiment: Inhibition of neutral endopeptidase activity in rabbit kidney with 20 nM [3H]D-Ala2-Leu-enkephalin as substrate
# T2 sequence (P08049 whole entry): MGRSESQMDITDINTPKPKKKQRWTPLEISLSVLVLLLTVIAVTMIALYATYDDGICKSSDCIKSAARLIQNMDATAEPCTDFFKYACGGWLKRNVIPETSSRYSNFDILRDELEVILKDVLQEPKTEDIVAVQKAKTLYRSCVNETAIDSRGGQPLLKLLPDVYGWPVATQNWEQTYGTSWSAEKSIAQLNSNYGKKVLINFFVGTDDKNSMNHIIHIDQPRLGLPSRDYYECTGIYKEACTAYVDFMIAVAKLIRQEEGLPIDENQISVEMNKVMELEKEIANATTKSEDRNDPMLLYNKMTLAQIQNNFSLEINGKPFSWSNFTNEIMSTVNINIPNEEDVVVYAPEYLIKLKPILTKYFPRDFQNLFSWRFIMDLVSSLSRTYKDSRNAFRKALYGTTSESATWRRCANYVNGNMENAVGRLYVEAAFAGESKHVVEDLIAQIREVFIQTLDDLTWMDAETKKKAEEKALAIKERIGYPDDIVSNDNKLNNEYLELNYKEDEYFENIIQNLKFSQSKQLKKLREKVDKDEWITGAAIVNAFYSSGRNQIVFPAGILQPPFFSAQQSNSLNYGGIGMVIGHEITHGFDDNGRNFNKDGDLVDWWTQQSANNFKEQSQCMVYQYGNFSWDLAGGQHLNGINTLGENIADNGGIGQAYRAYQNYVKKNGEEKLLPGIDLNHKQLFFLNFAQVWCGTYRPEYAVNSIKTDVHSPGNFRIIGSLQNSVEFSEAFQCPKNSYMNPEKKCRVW
# Method in brief: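 NEP purified to homogeneity from rabbit kidney, 1 pmol/100 μL final, preincubated 15 min at 25 °C in 50 mM Tris-HCl with or without inhibitor. [3H]-D-Ala2-Leu-enkephalin (Km 30 μM) added at 20 nM final. Reaction stopped at 30 min with 0.5 M HCl; products separated on polystyrene beads. IC50 from log-probit of five concentrations, mean ± SEM of three experiments.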
# Mus musculus = experiment: Analgesic effect when injected intracerebroventricularly at 50 (microg); format: functional
# Method in brief: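 Male Swiss mice (23–25 g), icv dose of 50 μg in 10 μL saline, n = 10 per group. Hot plate at 55 ± 0.5 °C; jump latency read 15 min after injection, cutoff 240 s. Compared with vehicle controls by ANOVA and Bonferroni test. % analgesia = (experimental − control latency)/(240 s − control latency).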
Structure (SMILES),IC50 [1] [µM],IC50 (Aminopeptidase N) [µM],IC50 (Neprilysin) [µM],Analgesia (Mus musculus) [%],Latency time (Mus musculus) [s]
O=C(O)CNC(=O)C(CC(=O)NO)Cc1ccccc1 (configuration not stated),0.021,2,,,
O=C(O)C[C@H](NC(=O)[C@H](CC(=O)NO)Cc1ccccc1)c1ccccc1,0.0072,0.4,0.003,,
O=C(O)C[C@H](Cc1ccccc1)NC(=O)[C@H](CC(=O)NO)Cc1ccccc1,0.0285,1.43,0.0076,,
O=C(CC(Cc1ccccc1)C(=O)NCC(Cc1ccccc1)C(=O)O)NO (configuration not stated),0.0025,0.0715,0.0018,39.4,151.8
CN(C(=O)C(CC(=O)NO)Cc1ccccc1)C(Cc1ccccc1)C(=O)O (configuration not stated),0.0023,0.12,0.15,,
O=C(O)CCCCNC(=O)C(CC(=O)NO)Cc1ccccc1 (configuration not stated),0.25,0.5,0.0515,,
O=C(CC(Cc1ccccc1)C(=O)NC(Cc1ccccc1)C(=O)O)NO (configuration not stated),,0.13,,,
CC(CNC(=O)C(CC(=O)NO)Cc1ccccc1)C(=O)O (configuration not stated),0.023,0.36,0.0023,46.6,162.3
O=C(O)CCCNC(=O)C(CC(=O)NO)Cc1ccccc1 (configuration not stated),0.15,1.5,0.0275,,
O=C(O)CCNC(=O)C(CC(=O)NO)Cc1ccccc1 (configuration not stated),0.036,0.67,0.0024,21.5,125.3
O=C(O)C[C@H](NC(=O)[C@@H](CC(=O)NO)Cc1ccccc1)c1ccccc1 (racemic),0.0026,0.0325,0.0029,62.1,184.8
O=C(O)C[C@H](Cc1ccccc1)NC(=O)[C@@H](CC(=O)NO)Cc1ccccc1 (racemic),0.00046,0.0225,0.003,68.2,193.7
CC(CC(=O)O)NC(=O)C(CC(=O)NO)Cc1ccccc1 (stereo in doubt; 6),0.01,0.445,0.002,20.5,124
CC(NC(=O)C(CC(=O)NO)Cc1ccccc1)C(C)C(=O)O (stereo in doubt; 11A),0.0105,,0.0265,,
CC(NC(=O)C(CC(=O)NO)Cc1ccccc1)C(C)C(=O)O (stereo in doubt; 11B),0.0175,,0.013,,
CC(CC(=O)O)NC(=O)C(CC(=O)NO)Cc1ccccc1 (stereo in doubt; C),0.0009,0.35,0.0017,,
C[C@H](NC(=O)[C@@H](CC(=O)NO)Cc1ccccc1)C(=O)O [KELATORPHAN],,,,50,167.2
